Laboratory results taken from ChEMBL document CHEMBL1777802, “Synthesis, DNA binding, fluorescence measurements and antiparasitic activity of DAPI related diamidines” (Bioorg Med Chem, 2010).

How the values were obtained:
[1] = system: Poly(dA-dT)oligonucleotide
[2] = system: Trypanosoma brucei rhodesiense; assay: Antiparasitic activity against Trypanosoma brucei rhodesiense STIB900
L6 = assay: Cytotoxicity against rat L6 cells; type: cell-based
How it was run: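 Cultured L6 rat myoblast cells were used for the cytotoxicity measurement, giving an IC50.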

[3] = Selectivity index, ratio of IC50 for rat L6 cells to IC50 for Plasmodium falciparum K1; type: toxicity, cell-based; conditions: read-out: Ratio IC50
How it was run: (§1)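 Selectivity index is IC50 on cultured L6 rat myoblasts divided by IC50 on the parasite (P. falciparum K1 or T. b. rhodesiense STIB900).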

Plasmodium falciparum = assay: Antiparasitic activity against Plasmodium falciparum K1
[4] = Selectivity index, ratio of IC50 for rat L6 cells to IC50 for Trypanosoma brucei rhodesiense STIB900; type: toxicity, cell-based; conditions: read-out: Ratio IC50
How it was run: as §1

[5] = system: Trypanosoma brucei rhodesiense; assay: Ratio of DAPI IC50 to compound IC50 for Trypanosoma brucei rhodesiense STIB900

| SMILES | ΔTm [1] [°C] | IC50 [2] [nM] | IC50 (L6) [nM] | selectivity ratio [3] | IC50 (Plasmodium falciparum) [nM] | selectivity ratio [4] | Ratio IC50 [5] |
| --- | --- | --- | --- | --- | --- | --- | --- |
| N=C(N)c1ccc2cc(-c3ccc(-c4ccccc4)cc3)[nH]c2c1 | 16 | 8720 | 8400 | 9.8 | 858 | 0.96 | – |
| N=C(N)c1ccc(-c2cc3ccc(C(=N)N)cc3[nH]2)cc1 [DAPI] | > 27 | – | – | – | – | 51 | – |
| N=C(N)c1ccc(-c2ccc(-c3ccc(C(=N)N)cc3)o2)cc1 [FURAMIDINE] | – | – | 6700 | – | – | – | – |
| N=C(N)c1ccc2cc(C#Cc3ccc(C(=N)N)nc3)[nH]c2c1 | 19.1 | 3 | 1600 | 516 | 3.1 | 533 | – |
| Cl.Cl.N=C(N)c1ccc(C#Cc2cc3ccc(C(=N)N)cc3[nH]2)cc1 | 19 | 6 | 8700 | 2290 | 3.8 | 1450 | 3 |
| Cl.Cl.N=C(N)c1ccc2cc(C#Cc3ccc(C(=N)N)c(F)c3)[nH]c2c1 | 16 | 9 | 4500 | 763 | 5.9 | 500 | 2 |
| N=C(N)c1ccc(-c2ccc(-c3nc4ccc(C(=N)N)cc4[nH]3)cc2)cc1 | > 27 | – | – | 34000 | – | 2210 | – |
| Cl.Cl.N=C(N)c1ccc(-c2ccc(-c3cc4ccc(C(=N)N)cc4[nH]3)cc2)cc1 | > 27 | – | – | 3180 | – | 5250 | 9 |
| Cl.Cl.N=C(N)c1ccc(-c2ccc(-c3cc4cc(C(=N)N)ccc4[nH]3)cc2)cc1 | 20.9 | 4 | 38900 | 55600 | 0.7 | 9720 | 4.5 |
| N=C(N)c1ccc(C#Cc2cc3ccc(C(=N)N)cc3[nH]2)nc1 | 12.2 | 215 | 13000 | 933 | 14.1 | 60 | – |
